Laboratory results as given in ChEMBL document CHEMBL2331489, “Novel cinnoline-based inhibitors of LRRK2 kinase activity” (Bioorg Med Chem Lett, 2013).
The source made the active and inactive calls. No cut-off for these calls is given here.

Experiments:
[1] = target: T1, Leucine-rich repeat serine/threonine-protein kinase 2 (Homo sapiens, UniProt Q5S007, G2019S); test: Inhibition of GST-tagged LRRK2 G2019S mutant (970 to 2527 amino acid residues) (unknown origin) assessed as inhibition of biotinylated-LRRKtide phosphorylation by HTRF assay in presence of ATP
T1 sequence (Q5S007 whole entry G2019S, the tested form may be a part): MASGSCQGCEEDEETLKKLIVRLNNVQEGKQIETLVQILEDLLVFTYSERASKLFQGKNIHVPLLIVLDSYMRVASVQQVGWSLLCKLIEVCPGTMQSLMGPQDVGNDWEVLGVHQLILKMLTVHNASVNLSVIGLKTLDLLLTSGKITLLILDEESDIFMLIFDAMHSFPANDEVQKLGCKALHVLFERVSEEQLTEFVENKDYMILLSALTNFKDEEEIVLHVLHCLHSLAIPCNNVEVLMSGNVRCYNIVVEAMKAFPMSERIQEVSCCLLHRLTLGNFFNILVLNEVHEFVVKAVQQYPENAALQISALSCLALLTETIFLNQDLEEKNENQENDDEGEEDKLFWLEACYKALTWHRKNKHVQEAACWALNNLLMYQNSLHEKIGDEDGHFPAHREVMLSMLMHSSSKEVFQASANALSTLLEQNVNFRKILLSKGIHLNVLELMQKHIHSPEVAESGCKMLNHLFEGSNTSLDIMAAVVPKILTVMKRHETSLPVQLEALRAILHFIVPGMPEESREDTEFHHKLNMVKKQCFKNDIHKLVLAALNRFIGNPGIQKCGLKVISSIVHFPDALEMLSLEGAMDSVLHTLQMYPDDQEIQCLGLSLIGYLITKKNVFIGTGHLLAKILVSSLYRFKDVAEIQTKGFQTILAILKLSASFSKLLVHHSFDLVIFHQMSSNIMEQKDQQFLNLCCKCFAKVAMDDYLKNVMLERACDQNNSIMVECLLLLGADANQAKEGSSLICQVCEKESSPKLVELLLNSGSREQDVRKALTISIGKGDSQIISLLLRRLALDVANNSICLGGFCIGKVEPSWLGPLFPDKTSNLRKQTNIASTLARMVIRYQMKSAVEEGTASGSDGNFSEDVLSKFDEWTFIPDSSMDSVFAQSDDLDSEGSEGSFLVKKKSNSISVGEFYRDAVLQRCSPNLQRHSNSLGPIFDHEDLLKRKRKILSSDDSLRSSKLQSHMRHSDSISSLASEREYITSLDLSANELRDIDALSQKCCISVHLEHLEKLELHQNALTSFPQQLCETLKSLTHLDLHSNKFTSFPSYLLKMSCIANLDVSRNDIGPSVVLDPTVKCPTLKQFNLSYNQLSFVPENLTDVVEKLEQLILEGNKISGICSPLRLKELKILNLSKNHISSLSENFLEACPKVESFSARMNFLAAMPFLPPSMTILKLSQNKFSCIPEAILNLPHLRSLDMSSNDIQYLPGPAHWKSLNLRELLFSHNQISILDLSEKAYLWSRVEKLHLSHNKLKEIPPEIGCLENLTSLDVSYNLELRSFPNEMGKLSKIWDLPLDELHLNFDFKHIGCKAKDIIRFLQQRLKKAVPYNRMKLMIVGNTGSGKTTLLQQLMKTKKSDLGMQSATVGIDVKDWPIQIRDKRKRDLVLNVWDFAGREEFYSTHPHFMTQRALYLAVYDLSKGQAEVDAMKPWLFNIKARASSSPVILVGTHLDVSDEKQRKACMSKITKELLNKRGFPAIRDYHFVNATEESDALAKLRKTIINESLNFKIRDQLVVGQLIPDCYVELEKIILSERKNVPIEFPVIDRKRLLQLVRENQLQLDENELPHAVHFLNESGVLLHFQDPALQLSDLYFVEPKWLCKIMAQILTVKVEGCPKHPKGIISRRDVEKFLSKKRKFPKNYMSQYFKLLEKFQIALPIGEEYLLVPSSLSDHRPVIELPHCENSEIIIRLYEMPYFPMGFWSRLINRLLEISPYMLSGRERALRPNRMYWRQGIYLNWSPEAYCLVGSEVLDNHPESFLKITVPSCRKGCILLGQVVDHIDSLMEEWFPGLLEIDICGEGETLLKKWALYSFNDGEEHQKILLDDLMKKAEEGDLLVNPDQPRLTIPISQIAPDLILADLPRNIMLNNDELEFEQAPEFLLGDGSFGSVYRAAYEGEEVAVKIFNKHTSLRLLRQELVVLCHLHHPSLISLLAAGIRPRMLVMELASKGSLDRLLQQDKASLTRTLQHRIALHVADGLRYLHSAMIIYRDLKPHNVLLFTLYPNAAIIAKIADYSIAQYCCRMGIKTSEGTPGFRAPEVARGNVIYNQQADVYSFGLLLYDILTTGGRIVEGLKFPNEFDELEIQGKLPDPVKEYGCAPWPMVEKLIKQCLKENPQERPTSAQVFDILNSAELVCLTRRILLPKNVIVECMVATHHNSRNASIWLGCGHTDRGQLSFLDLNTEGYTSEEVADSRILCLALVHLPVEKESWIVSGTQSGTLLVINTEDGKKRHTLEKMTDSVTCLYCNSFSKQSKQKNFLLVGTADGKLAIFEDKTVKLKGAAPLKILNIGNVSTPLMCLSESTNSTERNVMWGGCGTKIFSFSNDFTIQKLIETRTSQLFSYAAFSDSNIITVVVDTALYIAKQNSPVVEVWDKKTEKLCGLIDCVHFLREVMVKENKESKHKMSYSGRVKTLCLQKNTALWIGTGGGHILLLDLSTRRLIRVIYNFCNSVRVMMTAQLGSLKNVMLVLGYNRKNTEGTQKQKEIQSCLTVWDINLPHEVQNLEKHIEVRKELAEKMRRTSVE

[2] = target: Leucine-rich repeat serine/threonine-protein kinase 2 (Homo sapiens, UniProt Q5S007); test: Inhibition of wild type GST-tagged LRRK2 (970 to 2527 amino acid residues) (unknown origin) assessed as inhibition of biotinylated-LRRKtide phosphorylation by HTRF assay in presence of ATP
Chain of Leucine-rich repeat serine/threonine-protein kinase 2 (Homo sapiens, UniProt Q5S007) (Q5S007 whole entry, the tested form may be a part): as the sequence (Q5S007 whole entry G2019S, the tested form may be a part) above, with S2019G counted along it

[3] = target: T1, Leucine-rich repeat serine/threonine-protein kinase 2; test: Inhibition of LRRK2 G2019S mutant (unknown origin) transfected in HEK293 cells assessed as inhibition of S935 phosphorylation; assay type: cell-based
[4] = target: Platelet-derived growth factor receptor alpha (Homo sapiens, UniProt P16234); test: Inhibition of PDGFRalpha (unknown origin) by TR-FRET assay in presence of ATP
Chain of Platelet-derived growth factor receptor alpha (P16234 whole entry): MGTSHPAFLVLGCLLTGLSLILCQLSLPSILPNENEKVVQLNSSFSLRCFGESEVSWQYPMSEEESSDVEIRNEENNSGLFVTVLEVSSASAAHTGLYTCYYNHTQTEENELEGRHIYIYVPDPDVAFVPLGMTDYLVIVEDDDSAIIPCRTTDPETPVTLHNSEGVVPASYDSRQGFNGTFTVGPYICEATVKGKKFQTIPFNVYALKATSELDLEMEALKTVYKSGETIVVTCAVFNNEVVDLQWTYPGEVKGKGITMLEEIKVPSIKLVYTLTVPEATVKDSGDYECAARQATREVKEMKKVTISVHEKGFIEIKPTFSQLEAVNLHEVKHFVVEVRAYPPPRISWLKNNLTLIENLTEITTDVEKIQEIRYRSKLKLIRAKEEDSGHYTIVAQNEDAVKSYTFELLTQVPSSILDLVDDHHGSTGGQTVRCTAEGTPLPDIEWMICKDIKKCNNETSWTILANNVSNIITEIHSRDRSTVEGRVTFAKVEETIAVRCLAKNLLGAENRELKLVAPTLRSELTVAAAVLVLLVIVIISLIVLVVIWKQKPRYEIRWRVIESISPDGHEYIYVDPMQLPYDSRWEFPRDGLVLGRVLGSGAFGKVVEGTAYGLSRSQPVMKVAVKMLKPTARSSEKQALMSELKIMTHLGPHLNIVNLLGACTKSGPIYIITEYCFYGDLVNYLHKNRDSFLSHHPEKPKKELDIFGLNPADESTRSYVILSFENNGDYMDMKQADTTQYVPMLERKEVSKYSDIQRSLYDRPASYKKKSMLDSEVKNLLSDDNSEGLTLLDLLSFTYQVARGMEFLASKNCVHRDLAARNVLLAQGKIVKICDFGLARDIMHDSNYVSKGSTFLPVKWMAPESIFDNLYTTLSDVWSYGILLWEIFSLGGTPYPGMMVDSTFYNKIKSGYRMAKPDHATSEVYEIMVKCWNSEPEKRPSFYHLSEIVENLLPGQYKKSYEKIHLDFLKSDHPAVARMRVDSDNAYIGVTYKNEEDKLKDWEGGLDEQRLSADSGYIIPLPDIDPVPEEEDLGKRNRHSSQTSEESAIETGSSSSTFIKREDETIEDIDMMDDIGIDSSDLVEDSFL

[5] = target: Macrophage colony-stimulating factor 1 receptor (Homo sapiens, UniProt P07333); test: Inhibition of CSF1R (unknown origin) by TR-FRET assay in presence of ATP
[6] = target: ATP-dependent translocase ABCB1 (Homo sapiens, UniProt P08183); test: Inhibition of MDR1 (unknown origin) transfected in MDCK cells; assay type: cell-based
Chain of ATP-dependent translocase ABCB1 (P08183 whole entry): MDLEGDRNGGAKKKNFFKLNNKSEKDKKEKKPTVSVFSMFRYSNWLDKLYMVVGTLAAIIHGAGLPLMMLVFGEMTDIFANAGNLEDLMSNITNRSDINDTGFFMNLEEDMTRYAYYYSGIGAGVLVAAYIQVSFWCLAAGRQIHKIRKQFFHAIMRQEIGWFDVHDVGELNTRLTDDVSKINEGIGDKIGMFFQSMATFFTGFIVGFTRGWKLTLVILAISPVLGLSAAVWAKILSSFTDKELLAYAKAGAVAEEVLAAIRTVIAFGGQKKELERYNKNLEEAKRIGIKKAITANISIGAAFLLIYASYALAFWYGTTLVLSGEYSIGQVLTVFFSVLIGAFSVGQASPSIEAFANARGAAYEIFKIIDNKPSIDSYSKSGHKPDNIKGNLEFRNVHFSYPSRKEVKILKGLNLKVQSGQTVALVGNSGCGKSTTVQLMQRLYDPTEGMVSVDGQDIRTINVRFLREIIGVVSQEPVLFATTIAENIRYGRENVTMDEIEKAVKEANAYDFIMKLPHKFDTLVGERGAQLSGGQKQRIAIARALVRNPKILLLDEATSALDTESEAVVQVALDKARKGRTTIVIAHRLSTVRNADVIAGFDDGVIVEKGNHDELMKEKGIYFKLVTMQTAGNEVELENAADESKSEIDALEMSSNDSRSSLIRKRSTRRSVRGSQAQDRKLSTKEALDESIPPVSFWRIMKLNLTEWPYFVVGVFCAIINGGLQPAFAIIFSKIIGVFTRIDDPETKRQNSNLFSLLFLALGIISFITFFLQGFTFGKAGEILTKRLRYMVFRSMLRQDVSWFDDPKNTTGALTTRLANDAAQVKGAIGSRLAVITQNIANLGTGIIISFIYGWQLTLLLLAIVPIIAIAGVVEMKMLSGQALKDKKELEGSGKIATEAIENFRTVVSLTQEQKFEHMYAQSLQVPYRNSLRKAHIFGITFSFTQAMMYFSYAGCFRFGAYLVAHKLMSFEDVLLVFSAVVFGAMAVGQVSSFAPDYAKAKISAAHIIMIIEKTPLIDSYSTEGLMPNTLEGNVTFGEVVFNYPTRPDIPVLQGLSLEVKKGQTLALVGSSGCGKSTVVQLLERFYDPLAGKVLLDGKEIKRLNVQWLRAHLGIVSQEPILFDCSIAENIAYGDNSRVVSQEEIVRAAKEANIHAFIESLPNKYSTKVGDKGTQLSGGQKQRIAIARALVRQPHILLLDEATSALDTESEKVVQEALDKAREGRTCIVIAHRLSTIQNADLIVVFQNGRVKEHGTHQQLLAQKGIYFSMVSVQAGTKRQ

[7] = Ratio of drug level in brain to plasma in Mdr1(a/b) knock out and P-gp competent FVB mouse at 1 mg/kg, iv at 5 mins; assay type: ADME, organism-based; set-up: dose 1 mg/kg, route intravenous; settings: read-out: BPR
Method in brief: (§1)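 FVB mice, both Mdr1a/b (-/-) and P-gp-competent wild-type, were given a single 1 mg/kg IV dose. Brain and plasma concentrations were measured 5 min after dosing. Brain uptake was expressed as the brain-to-plasma concentration ratio (Kp). In vivo P-gp efflux was assessed by comparing the knockout and wild-type strains.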

Brain = test: Drug uptake in Mdr1(a/b) knock out and P-gp competent FVB mouse brain at 1 mg/kg, iv at 5 mins; assay type: ADME, organism-based; set-up: dose 1 mg/kg, route intravenous; settings: in vivo; method in brief: as §1
Mus musculus = test: Inhibition of P-gp in Mdr1(a/b) knock out and P-gp competent FVB mouse at 1 mg/kg, iv; assay type: functional, organism-based; set-up: dose 1 mg/kg; method in brief: as §1

Row | SMILES | IC50 [1] [nM] | IC50 [2] [nM] | also measured
1 | CS(=O)(=O)c1ccc(-c2ccc3c(Nc4ccccc4)c(C(N)=O)cnc3c2)cc1 |  | 781 | 
2 | CCNc1c(C(N)=O)nnc2cc(-c3ccc(S(C)(=O)=O)cc3)ccc12 | 55 |  | 
3 | NC(=O)c1nnc2cc(-c3ccncc3)ccc2c1NCCCO | 162 |  | 
4 | Cc1c(-c2ccncc2)ccc2c(NC(C)C)c(C(N)=O)nnc12 | 2510 | 3200 | 
5 | CC(C)Nc1c(C(N)=O)nnc2cc(N3CCN(C)CC3)ccc12 | 59 |  | 
6 | CNC(=O)c1nnc2cc(-c3ccc(S(C)(=O)=O)cc3)ccc2c1NC(C)C | 418 |  | 
7 | CC(C)Nc1c(C(N)=O)nnc2cc(-c3cnn(C)c3)ccc12 | 12 |  | 
8 | C[C@@H](Nc1c(C(N)=O)nnc2cc(-c3ccncc3)ccc12)C1CC1 | 6 | 2 | inhibition (INH) [6]: Active; Kp at 5 min [7]: 1.5; Drug uptake (Brain): Active; EC50 [3]: 62 nM; inhibition (Mus musculus): Active
9 | CS(=O)(=O)c1ccc(-c2ccc3c(NC4CC4)c(C(N)=O)nnc3c2)cc1 | 52 | 49 | 
10 | CC(C)Nc1c(C(N)=O)nnc2cc(-c3cn[nH]c3)ccc12 | 18 | 12 | 

Continued, in another order:

Row | IC50 [1] [nM] | IC50 [2] [nM] | SMILES | also measured
11 | 264 |  | NC(=O)c1nnc2cc(-c3ccncc3)ccc2c1NCCO | 
12 | 32 |  | CS(=O)(=O)c1ccc(-c2ccc3c(NC4CCOCC4)c(C(N)=O)nnc3c2)cc1 | 
13 | 27 |  | CS(=O)(=O)c1ccc(-c2ccc3c(NCC4CC4)c(C(N)=O)nnc3c2)cc1 | 
14 | 298 |  | CS(=O)(=O)c1ccc(-c2ccc3c(N)c(C(N)=O)nnc3c2)cc1 | 
15 | 247 |  | CNC(=O)c1nnc2cc(-c3ccc(S(C)(=O)=O)cc3)ccc2c1N[C@H](C)C1CC1 | 
16 | 20 | 14 | CC(C)Nc1c(C(N)=O)nnc2cc(-c3cnsc3)ccc12 | EC50 [3]: 290 nM
17 | 27 |  | CC(C)Nc1c(C(N)=O)nnc2cc(-c3ccc(S(C)(=O)=O)cc3)ccc12 | IC50 [4]: 262 nM; EC50 [3]: 218 nM; IC50 [5]: 12 nM
18 | 56 |  | CNc1c(C(N)=O)nnc2cc(-c3ccc(S(C)(=O)=O)cc3)ccc12 | 
19 | 53 |  | CS(=O)(=O)c1ccc(-c2ccc3c(NC4CCOC4)c(C(N)=O)nnc3c2)cc1 (racemic) | 
20 | 425 |  | CC(C)Nc1c(C(N)=O)nnc2ccc(-c3cnn(C)c3)cc12 | 
21 | 4 | 1 | CC[C@@H](C)Nc1c(C(N)=O)nnc2cc(-c3ccc(S(C)(=O)=O)cc3)ccc12 | EC50 [3]: 73 nM
